Measured values: paper PMC2193282 (The Journal of Experimental Medicine, 2000)

System: epidermal Langerhans cells
Assay: Langerhans cell migration assay
Assay type: in vivo, BALB/c mice
Details: 24 h after topical application of 0.5% DNFB on ear (Fig. 5 A)
How it was run: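 Ears were harvested 24 h later. Epidermal sheets were separated (0.5 M ammonium thiocyanate, 20 min, 37°C), acetone-fixed and stained with FITC anti-IA mAb 2G9. IA+ cells were counted at ×400 in 10 fields/sample; 5–15 mice/group.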

O=[N+]([O-])c1ccc(F)c([N+](=O)[O-])c1 [DNFB, dinitrofluorobenzene]
reduction of epidermal Langerhans cell density: ~35%
